The target of one data set is T1, Tyrosinase (Agaricus bisporus, UniProt O42713).
T1 sequence (O42713 whole entry): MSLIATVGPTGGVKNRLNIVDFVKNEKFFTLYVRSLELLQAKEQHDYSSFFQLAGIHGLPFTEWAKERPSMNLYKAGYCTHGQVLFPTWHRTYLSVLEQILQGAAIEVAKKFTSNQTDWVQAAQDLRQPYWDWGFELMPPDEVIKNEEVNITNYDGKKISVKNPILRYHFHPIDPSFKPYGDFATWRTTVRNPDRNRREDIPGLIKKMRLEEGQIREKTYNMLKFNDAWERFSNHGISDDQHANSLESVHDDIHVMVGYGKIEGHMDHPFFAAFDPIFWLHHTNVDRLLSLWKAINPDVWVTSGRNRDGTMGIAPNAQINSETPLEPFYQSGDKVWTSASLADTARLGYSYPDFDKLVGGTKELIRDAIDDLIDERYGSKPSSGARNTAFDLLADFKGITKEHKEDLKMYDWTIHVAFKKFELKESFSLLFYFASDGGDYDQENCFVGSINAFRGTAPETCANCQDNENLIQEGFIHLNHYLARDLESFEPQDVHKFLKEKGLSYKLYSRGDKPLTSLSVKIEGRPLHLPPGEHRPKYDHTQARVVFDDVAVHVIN
Put plainly: Inhibition of mushroom tyrosinase assessed as 3,4-dihydroxy-L-phenylalanine oxidation.

Data set [1] deals with T2, Tyrosinase (Agaricus bisporus) (UniProt O42713).
T2 sequence (whole entry): T1 sequence (O42713 whole entry)
Put plainly: Inhibition of mushroom tyrosinase assessed as 3,4-dihydroxy-L-phenylalanine oxidation at 0.1 mM. Put shortly:
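Mushroom tyrosinase was the enzyme source. Activity was reported as IC50 in mM, with compounds tested up to 3.0 mM, and as percent inhibition at 0.1 mM. Values are means of three separate experiments.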

Data set [2] deals with Mus musculus. Put plainly: Toxicity in mouse assessed as mortality at 1200 mg/kg, po administered as single gavage dose after 20 days. Type of data set: organism-based. Also noted: dose 1200 mg/kg, route oral. Particulars: in vivo, 480 h. The procedure, abridged: (§1)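 Acute oral toxicity in mice: one 1200 mg/kg dose given by gavage. Clinical symptoms and mortality were followed for 20 days. Animals were autopsied at the end of the 20-day period, and organs were examined for gross changes.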

For data set [3], the system named is Mus musculus. Put plainly: Toxicity in mouse assessed by autopsy at 1200 mg/kg, po administered as single gavage dose after 20 days. Type of data set: organism-based. The arrangement: dose 1200 mg/kg, route oral. To be noted: in vivo, 480 h. Put shortly:
as §1

This note sets out measurements from ChEMBL document CHEMBL1152202, “Synthesis and biological evaluation of helicid analogues as mushroom tyrosinase inhibitors” (Bioorg Med Chem Lett, 2008).

Activity calls are given as the source filed them. No cut-off for these calls is given here.

`CC(=O)OC[C@H]1O[C@@H](Oc2ccc(C=O)cc2)[C@H](OC(C)=O)[C@@H](OC(C)=O)[C@@H]1OC(C)=O`: at Tyrosinase, the IC50 (usually the point on the concentration scale where inhibition reaches its midpoint) was more than 3000 µM. In data set [1], the outcome was inactive.
For the compound `O=Cc1ccc(O[C@@H]2O[C@@H]3CO[C@@H](c4ccccc4)O[C@H]3[C@@H](O)[C@H]2O)cc1`, the Activity entry in the data set on Mus musculus [2] and in the data set with Mus musculus [3] was “Non-toxic” each time. Further, at Tyrosinase, the IC50 amounted to 52 µM. Moreover, in data set [1], the inhibition (in general, the relative decrease from the control value, in per cent) came out at 77%.
As for `O=Cc1ccc(O[C@@H]2O[C@H](CO)[C@@H](O)[C@H](O)[C@H]2O)cc1`, the Activity result in the data set on Mus musculus [2] and with Mus musculus [3] was “Non-toxic” in each case. The IC50 at Tyrosinase worked out at 940 µM. In addition, the inhibition in data set [1] was found to be 30%.
Consider `CC(=O)OC[C@H]1O[C@@H](O[C@H]2[C@H](OC(C)=O)[C@@H](OC(C)=O)[C@H](Oc3ccc(C=O)cc3)O[C@@H]2COC(C)=O)[C@H](OC(C)=O)[C@@H](OC(C)=O)[C@H]1OC(C)=O`, for which the IC50 on Tyrosinase is more than 3000 µM. Further, the inhibition in data set [1] was 5%.
`COc1ccc(/C=C/C(=O)O)cc1`: the inhibition in data set [1] came out at 22%.
`O=Cc1ccc(O[C@@H]2OC[C@@H](O)[C@@H](O)[C@H]2O)cc1`: on Tyrosinase, the IC50 is 280 µM. The inhibition in data set [1] was 42%.
The like results for `CC1(C)O[C@@H]2[C@H](O)[C@@H](CO)O[C@@H](Oc3ccc(C=O)cc3)[C@@H]2O1` were, in that order, 620 µM and 13%.
In the case of `CC(=O)O[C@H]1[C@@H](OC(C)=O)[C@H](Oc2ccc(C=O)cc2)O[C@H](CO)[C@H]1OC(C)=O`, the IC50 at Tyrosinase is more than 3000 µM. Besides, the outcome in data set [1] was inactive.
For `O=Cc1ccc(O[C@@H]2O[C@H](COC(c3ccccc3)(c3ccccc3)c3ccccc3)[C@@H](O)[C@@H](O)[C@H]2O)cc1`, in that order: more than 3000 µM and “inactive”.
Consider `OC[C@H]1O[C@@H](Oc2ccc(O)cc2)[C@H](O)[C@@H](O)[C@@H]1O`, for which, in data set [1], the result was inactive.
Regarding `COP(=O)(OC)OC[C@H]1O[C@@H](Oc2ccc(C=O)cc2)[C@H](O)[C@H](O)[C@@H]1O`, on Tyrosinase, the IC50 worked out at 430 µM. Besides, the inhibition in data set [1] stood at 24%.
For the compound `O=Cc1ccc(O)cc1` [4-HYDROXYBENZALDEHYDE], the IC50 at Tyrosinase was found to be 1120 µM. In data set [1], the inhibition was 15%.
As for `O=Cc1ccc(O[C@@H]2OC[C@@H](OC(=O)c3ccccc3)[C@@H](OC(=O)c3ccccc3)[C@H]2OC(=O)c2ccccc2)cc1`, the IC50 on Tyrosinase was more than 3000 µM. Also, the result in data set [1] was inactive.
With `O=Cc1ccc(O[C@@H]2O[C@H](CO)[C@@H](O)[C@@H](O)[C@H]2O)cc1` [HELICIDE], at Tyrosinase, the IC50 was determined as 2540 µM. Further, the inhibition in data set [1] amounted to 10%.
